Compounds with a hit are over-represented: about 2.1% of the library has one in this group of screens.
MC4R antagonist: MC4R antagonists of cAMP signaling, primary screen, cell-based, TR-FRET, antagonist arm of biased-ligand search | MC4R-expressing cells, MTII-stimulated cAMP, LANCE TR-FRET | hit rate 0.48% among 360,000 | inhibition, % at 6.5 µM;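 active = inhibition above its plate's cutoff, the mean of tested wells on that plate plus 3 SD, cut at about 29% in these data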;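 note: 0% = Melanotan II alone and 100% = Melanotan II plus saturating MCL0020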
Target sequence (P32245 whole entry, looked up): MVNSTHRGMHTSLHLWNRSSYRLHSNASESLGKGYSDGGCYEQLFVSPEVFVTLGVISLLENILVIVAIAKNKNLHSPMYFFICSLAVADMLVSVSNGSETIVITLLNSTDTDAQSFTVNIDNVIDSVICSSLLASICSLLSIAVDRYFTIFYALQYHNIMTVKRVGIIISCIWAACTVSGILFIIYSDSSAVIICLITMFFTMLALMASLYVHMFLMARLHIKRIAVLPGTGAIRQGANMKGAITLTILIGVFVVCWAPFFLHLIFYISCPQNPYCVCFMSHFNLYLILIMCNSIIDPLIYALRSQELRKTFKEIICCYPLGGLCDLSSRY
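System: U2OS cells stably expressing human melanocortin 4 receptor (MC4R). Reagent: Melanotan II challenge after compound preincubation. Doses: 6.5 µM. Times: 30-min compound, 1-h challenge, 1-h detection, room temperature. Measured by: TR-FRET with Eu-cAMP and labeled anti-cAMP, 671 nm. Replicates: singlicate.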
MC4R ag barr: MC4R agonists recruiting beta-arrestin, primary screen, cell-based, luminescence, agonist arm of biased-ligand search; hit rate 0.98% among 360,000; U2OS MC4R beta-arrestin complementation; percent of melanotan II response, DMSO zero; activation, % at 8.9 µM;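 active = activation above a per-plate cutoff, the mean activation of sample wells on that plate plus 3 SD, cut at about 8% in these data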
F508del corr: F508del CFTR correction, initial screen, CFBE line, single point; CFBE cells, YFP halide quenching; stimulated with forskolin plus potentiator P3; % fluorescence drop versus neutral controls; activity (quench increase), % at 7.58 µM; hit rate 0.36% among 350,000; AID 720511, 2013;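 active = mean added fluorescence quench of at least 8% versus neutral control, with both replicates also reaching 8%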;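 note: cells transiently co-express mutant CFTR-F508del with the halide-sensitive YFP; corrector assay measuring rescue of mutant channel to the surface after 24 h compound exposure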
SMARCA2 activ: SMARCA2 (BRM) function activators, primary screen, cell-based, luminescence, high throughput | AID 652017, 2013 | MG213 cells, MMTV-luciferase reporter, dexamethasone, overnight | hit rate 1% among 370,000 | activation, % at 9.1 µM; in the data active = activation above about 7.8%;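 note: 0% = vehicle wells and 100% = reference activator wells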
cAMP nonselect: nonselective cAMP signaling inhibitors, parental cells, counter-screen for MC4R biased antagonist project, cell-based, TR-FRET, U2OS, forskolin, triplicate; shares compounds with MC4R antagonist; hit rate 26% among 1,600; AID 602193, 2012; inhibition, % at 6.5 µM; LANCE TR-FRET;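 active = mean inhibition over triplicates above the low-control well mean plus 3 SD, set per campaign, cut at about 13% in these data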;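 note: signal is single emission at 671 nm which falls as cellular cAMP rises; 0% = forskolin-stimulated wells and 100% = buffer without forskolin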
MC4R antag conf: MC4R cAMP antagonists, retest, confirmation, cell-based, TR-FRET; AID 602195, 2012; hit rate 27% among 1,600; shares compounds with MC4R antagonist; inhibition, % at 6.5 µM; MC4R-expressing cells, MTII-stimulated cAMP; in the data active = inhibition above about 29%;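 note: 0% = agonist stimulated wells alone and 100% = agonist stimulated wells plus saturating reference antagonist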
Numbers without * were called inactive; / = no result shown.

SMILES | MC4R antagonist | MC4R ag barr | F508del corr | SMARCA2 activ | cAMP nonselect | MC4R antag conf
C[C@@H]1CN([C@H](C)CO)C(=O)c2cc(NC(=O)Nc3ccccc3)ccc2O[C@@H]1CN(C)C(=O)Nc1cccc2ccccc12 | / | / | -2 | / | / | /
c1ccc(-c2nc3cc4ccccc4cc3[nH]2)nc1 | 1 | -1 | / | 5 | / | /
CCCCNc1c(-c2cccc(-c3ccc(OC)cc3)c2)nc2cc(C)ccn12 | 34* | 0 | 7 | 3 | 30* | 56*
COc1cccc(NC(=O)N(C)C[C@@H]2Oc3ncc(/C=C/c4ccccc4)cc3C(=O)N([C@H](C)CO)C[C@@H]2C)c1 | / | / | -5 | / | / | /
COc1ccc(C(=O)/C=C/C(=O)N(CC(=O)NC2CCCCC2)Cc2ccccc2)c(O)c1 | 40* | -2 | -5 | -4 | 5 | 11
COCCNC(=S)N1CCc2cc(OC)c(OC)cc2C1COc1cc(C)cc(C)c1 (configuration not stated) | 29* | 1 | / | -3 | -5 | 12
CC(C)CC#Cc1ccc2c(c1)O[C@@H](CN(C)C(=O)Nc1ccccc1F)[C@@H](C)CN([C@H](C)CO)S2(=O)=O | / | / | 8 | / | / | /
C[C@H]1CN([C@@H](C)CO)C(=O)c2cccc(NS(=O)(=O)c3ccc(F)cc3)c2O[C@@H]1CN(C)S(=O)(=O)c1cccs1 | / | / | 2 | / | / | /
Cc1ccc(CN(C(=O)c2ccc(Cl)c([N+](=O)[O-])c2)C2CCS(=O)(=O)C2)o1 (configuration not stated) | 37* | -4 | 0 | 1 | 19* | 37*
COC(=O)COc1cccc(NC(=O)C(c2ccccc2)c2ccccc2)c1 | 29* | 2 | -4 | 0 | 7 | 15
CCS(=O)(=O)N1CC2(CN(C(=O)Cc3ccccn3)[C@H](CO)c3[nH]c4cc(OC)ccc4c32)C1 | / | / | 3 | / | / | /
CCOC(=O)c1ccc(NC(=O)CSCC(=O)OCC(=O)c2ccccc2)cc1 | 36* | 2 | 0 | -2 | 8 | 18
COc1ccc2c3c(n(C)c2c1)[C@H](CO)N(S(C)(=O)=O)CC31CCN(C(=O)C2CCC2)CC1 | / | / | 1 | / | / | /
Nc1ccc(S(=O)(=O)NCC(=O)OCCOc2ccccc2)cc1[N+](=O)[O-] | 33* | -4 | -2 | 0 | 27* | 24
Cc1ccc(Nc2cc(C)nc(-c3ccccc3O)n2)cc1 | -13 | 0 | / | 4 | / | /
Cc1ccc(C(=O)NCC(=O)OCC(=O)Nc2ccc(Cl)cc2C(F)(F)F)cc1C | 29* | 4 | 0 | -1 | 6 | 18
CCOC(=O)c1c(C)[nH]c(C)c1C(=O)COC(=O)c1cc(OC)c(OC)cc1OC | 32* | 1 | -3 | -3 | -4 | 2
CCC(=O)Nc1cccc(NC(=S)NC(=O)c2ccccc2Cl)c1 | 3 | -2 | / | 0 | / | /
Cc1cccc(/C=C/C(=O)c2ccc([N+](=O)[O-])o2)c1 | 6 | 0 | -5 | 0 | / | /
CCOc1cc(/C=C2\N=C(C)OC2=O)cc(Br)c1OCC(=O)OC | 44* | -1 | -2 | 5 | -3 | -13
O=C(Nc1cc(F)ccc1F)N1C[C@@H]2[C@H](c3ccccc31)[C@@H](CO)N2CC1CCCC1 | / | / | -1 | / | / | /
COC(=O)c1c(N2C(=O)[C@H]3[C@@H](C2=O)[C@]2(C(=O)Nc4c2ccc(C)c4C)N2CCC[C@@H]32)sc(C)c1C | 33* | 2 | / | -4 | 3 | 14
O=C(C[C@@H]1C[C@@H]2c3cc(NS(=O)(=O)c4ccccc4)ccc3O[C@@H]2[C@H](CO)O1)N1CCCCC1 | / | / | -1 | / | / | /
COc1ccc(-c2nc3cc(C)ccn3c2NC(=O)c2ccccc2OC)cc1 | 13 | 0 | 1 | -2 | / | /
O=C(c1cn(-c2ccccc2)nc1-c1ccccc1)N1CCN(c2ccccn2)CC1 | 0 | -1 | -1 | 0 | / | /
SMILES | MC4R antagonist | MC4R ag barr | F508del corr | SMARCA2 activ | cAMP nonselect | MC4R antag conf
C[C@@H]1CN([C@H](C)CO)C(=O)c2cc(C3=CCCC3)cnc2O[C@@H]1CN(C)C(=O)c1ccccn1 | / | / | -5 | / | / | /
Cn1nc([N+](=O)[O-])nc1Sc1cccc2cccnc12 | 30* | 0 | -3 | -2 | 8 | 3
Cc1noc(C)c1S(=O)(=O)N(C)C[C@H]1OCCCC[C@H](C)Oc2ccc(NS(=O)(=O)c3ccccc3)cc2C(=O)N([C@@H](C)CO)C[C@@H]1C | / | / | 6 | / | / | /
O=C(CSCc1cccc(Br)c1)N=Nc1c(O)[nH]c2ccccc12 | -3 | 0 | / | -2 | / | /
Cc1ccc(OCc2nc(-c3ccc(Cl)cc3)n[nH]2)cc1 | -5 | 6 | / | 4 | / | /
Cc1ccc(NC(=O)c2sc(Cl)nc2-c2ccccc2)cc1C | 43* | 5 | / | 0 | 16* | 46*
O=C(O)c1cc(-c2cccnc2)nc2ccc(Br)cc12 | 49* | -1 | -1 | 0 | 42* | 68*
Cc1ccc(CC(=O)N2CCN(c3cccc(C(F)(F)F)c3)CC2)cc1 | 33* | 3 | / | -3 | -1 | 0
O=C(O)C[C@@H]1CC[C@H]2[C@@H](COC[C@H](O)CN2S(=O)(=O)c2ccc(F)cc2)O1 | / | / | -2 | / | / | /
CCOC(=O)Cn1c(COc2ccccc2OC)[n+](C)c2ccccc21 | 1 | -1 | 0 | -2 | / | /
Cc1ccc(Cn2ncc(Cl)c(Cl)c2=O)cc1 | 49* | -2 | / | 8 | 33* | 50*
CCC(=O)Nc1ccc2c(c1)C(=O)N(C)[C@@H]1CC[C@H](CC(=O)N3CCc4ccccc4C3)O[C@H]1CO2 | / | / | 1 | / | / | /
CC1=C/C(=N\OS(=O)(=O)c2ccccc2)C(C)=CC1=O | 68* | 7 | / | / | 39* | 76*
CC(=O)Nc1ccc(NC(=O)c2ccccc2Br)cc1 | 10 | -1 | 0 | -5 | / | /
CC(c1ccco1)N(C(=O)c1ccccc1NS(=O)(=O)c1cccc([N+](=O)[O-])c1)c1ccccn1 (configuration not stated) | 30* | -1 | / | / | -1 | -1
C[C@@H]1CN([C@@H](C)CO)C(=O)c2cc(NC(=O)c3ccncc3)ccc2O[C@H]1CN(C)Cc1ccc(Cl)c(Cl)c1 | / | / | -1 | / | / | /
C[C@@H](NC(=O)C[C@H]1CC[C@@H]2[C@H](COC[C@H](O)CN2C)O1)c1ccccc1 | / | / | -2 | / | / | /
Cc1ccc(C)c(NC(=O)CCC(=O)N/N=C/c2ccc3c(c2)OCO3)c1 | 31* | 1 | / | -4 | -1 | 7

Screens (PubChem BioAssay)
